# Data taken from ChEMBL document CHEMBL3120099, “Novel S1P(1) receptor agonists--part 2: from bicyclo[3.1.0]hexane-fused thiophenes to isobutyl substituted thiophenes” (J Med Chem, 2014).
# System: not listed separately
# Test: Plasma concentration in Wistar rat at 10 mg/kg, po after 6 hrs
# Assay type: ADME, organism-based
# Design: dose 10 mg/kg, route oral
row,concentration at 6 h [ng/mL],SMILES
1,680,Cc1cc(-c2noc(-c3ccc(CC(C)C)s3)n2)cc(C)c1OCC(O)CNC(=O)CO (racemic)

# System: not listed separately
# Test: Plasma concentration in Wistar rat at 10 mg/kg, po after 24 hrs
# Assay type: ADME, organism-based
# Design: dose 10 mg/kg, route oral
row,concentration at 24 h [ng/mL],SMILES
1,23,Cc1cc(-c2noc(-c3ccc(CC(C)C)s3)n2)cc(C)c1OCC(O)CNC(=O)CO (racemic)

# System: Rattus norvegicus
# Test: Lymphopenic activity in po dosed Wistar rat assessed as reduction in blood lymphocyte count
# Assay type: functional, organism-based
# Outline: (§1)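 Normotensive male Wistar rats given 1–10 mg/kg by gavage in 5% DMSO/7.5% succinylated gelatin. Blood taken before and 3, 6 and 24 h after dosing, with later times for some compounds. Lymphocytes counted by hematology analyzer. % LC change calculated per animal relative to the predose value (=100%). Mean ± SEM.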
row,SMILES,Activity
1,Cc1cc(-c2noc(-c3ccc(CC(C)C)s3)n2)cc(C)c1OCC(O)CNC(=O)CO (racemic),Dose-dependent effect

# System: Rattus norvegicus
# Test: Lymphopenic activity in Wistar rat assessed as reduction in blood lymphocyte count at 10 mg/kg, po after 3 hrs
# Assay type: functional
# Design: scale not given: the % may be the effect or the level left
# Outline: as §1
row,SMILES,Activity [%]
1,Cc1cc(-c2noc(-c3ccc(CC(C)C)s3)n2)cc(C)c1OCC(O)CNC(=O)CO (racemic),-75

# System: Rattus norvegicus
# Test: Lymphopenic activity in Wistar rat assessed as reduction in blood lymphocyte count at 10 mg/kg, po after 24 hrs
# Assay type: functional
# Outline: as §1
row,SMILES,% change in blood lymphocyte count from predose [%]
1,Cc1cc(-c2noc(-c3ccc(CC(C)C)s3)n2)cc(C)c1OCC(O)CNC(=O)CO (racemic),-66

# System: Rattus norvegicus
# Test: Lymphopenic activity in Wistar rat assessed as reduction in blood lymphocyte count at 10 mg/kg, po after 6 hrs
# Assay type: functional
# Design: scale not given: the % may be the effect or the level left
# Outline: as §1
row,SMILES,Activity [%]
1,Cc1cc(-c2noc(-c3ccc(CC(C)C)s3)n2)cc(C)c1OCC(O)CNC(=O)CO (racemic),-79

# Target: Sphingosine 1-phosphate receptor 1 (Homo sapiens, UniProt P21453)
# Sequence (P21453 whole entry): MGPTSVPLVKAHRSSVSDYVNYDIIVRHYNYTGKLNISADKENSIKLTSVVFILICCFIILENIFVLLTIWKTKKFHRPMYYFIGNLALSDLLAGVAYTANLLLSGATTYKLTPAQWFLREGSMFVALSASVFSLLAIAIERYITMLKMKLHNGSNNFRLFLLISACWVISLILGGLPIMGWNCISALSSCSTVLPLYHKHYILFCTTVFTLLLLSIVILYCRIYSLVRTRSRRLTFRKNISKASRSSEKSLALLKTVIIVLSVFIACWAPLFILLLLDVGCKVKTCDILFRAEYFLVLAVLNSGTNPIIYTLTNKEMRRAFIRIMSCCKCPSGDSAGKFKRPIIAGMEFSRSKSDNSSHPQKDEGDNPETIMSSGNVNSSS
# Test: Agonist activity at human recombinant S1P1 receptor expressed in CHO cells assessed as membrane-bound 35S-GTPgammaS incubated 30 mins prior to substrate addition measured after 1 hr by topcount scintillation counting analysis
# Assay type: functional, cell-based
row,EC50 [nM],SMILES
1,0.6,Cc1cc(-c2noc(-c3ccc(CC(C)C)s3)n2)cc(C)c1OCC(O)CNC(=O)CO (racemic)

# System: Rattus norvegicus
# Test: Lymphopenic activity in Wistar rat assessed as reduction in blood lymphocyte count at 10 mg/kg, po after 72 hrs
# Assay type: functional
# Design: scale not given: the % may be the effect or the level left
# Outline: as §1
row,SMILES,Activity [%]
1,Cc1cc(-c2noc(-c3ccc(CC(C)C)s3)n2)cc(C)c1OCC(O)CNC(=O)CO (racemic),14

# System: not listed separately
# Test: Plasma concentration in Wistar rat at 10 mg/kg, po after 3 hrs
# Assay type: ADME, organism-based
# Design: dose 10 mg/kg, route oral
row,concentration at 3 h [ng/mL],SMILES
1,1010,Cc1cc(-c2noc(-c3ccc(CC(C)C)s3)n2)cc(C)c1OCC(O)CNC(=O)CO (racemic)

# Target: Sphingosine 1-phosphate receptor 3 (Homo sapiens, UniProt Q99500)
# Sequence (Q99500 whole entry): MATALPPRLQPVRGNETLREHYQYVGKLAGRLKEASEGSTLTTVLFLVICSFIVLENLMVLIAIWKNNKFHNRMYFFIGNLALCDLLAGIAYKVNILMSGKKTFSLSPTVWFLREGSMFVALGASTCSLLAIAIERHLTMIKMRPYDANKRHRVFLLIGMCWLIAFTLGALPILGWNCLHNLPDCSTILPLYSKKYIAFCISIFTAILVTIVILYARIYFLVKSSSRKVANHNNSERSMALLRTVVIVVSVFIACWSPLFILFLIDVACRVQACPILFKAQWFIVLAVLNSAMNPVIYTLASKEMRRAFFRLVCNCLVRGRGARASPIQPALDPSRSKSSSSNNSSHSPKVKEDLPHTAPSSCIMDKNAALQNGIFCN
# Test: Agonist activity at human recombinant S1P3 receptor expressed in CHO cells assessed as membrane-bound 35S-GTPgammaS incubated 30 mins prior to substrate addition measured after 1 hr by topcount scintillation counting analysis
# Assay type: functional, cell-based
row,EC50 [nM],SMILES
1,247,Cc1cc(-c2noc(-c3ccc(CC(C)C)s3)n2)cc(C)c1OCC(O)CNC(=O)CO (racemic)
